rCAG binder = molecules binding r(CAG) RNA repeats; r(CAG) RNA repeat, TO-PRO-1 dye displacement fluorescence; inhibition, % at 3 µM; 370,000 tested, 1.3% active; AID 651821;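 active = inhibition above the plate cutoff, the mean of all test compounds on that plate plus 3 SD, cut at about 35% in these data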;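 also: 0% = DMSO alone and 100% = 100 µM mitoxantrone as full dye displacement; higher means more dye released from RNA so lower well fluorescence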
ASAP1 GAP inh = ASAP1 ArfGAP inhibition | 360,000 tested, 0.19% active | inhibition, % at 16.5 µM | ASAP1-stimulated ARF1 GTP hydrolysis, GDP FP detection | AID 624377; in the data active = inhibition above about 25%;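 also: 0% = vehicle with enzyme and substrate and 100% = no enzyme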
Target sequence (Q9ULH1 325-724 limits assumed): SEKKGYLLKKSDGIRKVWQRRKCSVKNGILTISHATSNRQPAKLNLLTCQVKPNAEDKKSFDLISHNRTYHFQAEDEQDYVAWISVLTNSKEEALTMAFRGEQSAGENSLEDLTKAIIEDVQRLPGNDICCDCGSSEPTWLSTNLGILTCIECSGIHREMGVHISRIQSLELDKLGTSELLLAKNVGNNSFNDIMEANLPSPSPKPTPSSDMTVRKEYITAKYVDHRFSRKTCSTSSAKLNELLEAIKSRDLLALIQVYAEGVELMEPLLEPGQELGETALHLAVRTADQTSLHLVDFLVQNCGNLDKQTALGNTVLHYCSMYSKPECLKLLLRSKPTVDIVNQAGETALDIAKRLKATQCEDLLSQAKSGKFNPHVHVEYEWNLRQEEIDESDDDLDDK
NadD inh = NadD (S. aureus) enzyme inhibition | purified NadD enzyme, colorimetric absorbance read-out | inhibition, % at 20 µM | 360,000 tested, 0.78% active | AID 602399; in the data active = inhibition above about 26%
ARFGAP1 inhibitor = inhibitors of rat ARFGAP1; Q62848; Arfgap1-stimulated ARF1 GTP hydrolysis, GDP FP detection; inhibition, % at 16.5 µM; 360,000 tested, 0.26% active; AID 651572;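 active = inhibition above a per-plate limit, mean inhibition of low control wells plus 3 SD, cut at about 25% in these data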;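 also: 0% = DMSO wells with enzyme and 100% = wells lacking Arfgap1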
Target sequence (Q62848 1-136 limits assumed): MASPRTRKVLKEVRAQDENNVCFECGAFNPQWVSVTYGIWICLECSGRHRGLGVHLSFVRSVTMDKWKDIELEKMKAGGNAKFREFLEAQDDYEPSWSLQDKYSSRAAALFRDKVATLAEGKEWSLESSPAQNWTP
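Material – truncated rat Arfgap1 GAP domain · Buffer or medium – HEPES-based buffer, pH 7.5 · Reagent – human ARF1(Δ1-17)-GTP substrate · Dosing – 16.5 µM single point, 1.26% DMSO · Schedule – GTP hydrolysis reaction 2 h at 25 °C · Technique – GDP detection by fluorescence polarization · Benchmarks – No-Arfgap1 wells (100%) versus DMSO full-reaction wells (0%) · Repeats – single replicate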
NadD inh conf = confirmation of Staphylococcus aureus NadD inhibitors; 2,000 tested, 13% active; purified S. aureus NadD, colorimetric enzyme assay; shares compounds with NadD inh; inhibition, % at 20 µM; in the data active = inhibition mostly above about 42%, no sharp cut-off; inactive = mostly below about 42%
Starred values were filed as active, the others as inactive; · = no result shown. Most compounds without a hit are left out; they make up all but 2.2% or so of the library.

SMILES	rCAG binder	ASAP1 GAP inh	NadD inh	ARFGAP1 inhibitor	NadD inh conf
CCN(CC)S(=O)(=O)c1ccc(C(=O)NNc2nc(-c3ccccc3)c3cc(Br)ccc3n2)cc1	13	10	35*	12	20
CCCNC(=O)c1cc(C2CCCN(C(=O)C3CCCCC3)C2)on1 (centres undefined)	-1	8	-5	-4	·
CS(=O)(=O)OC12CCCN(C1)/C(=C/c1ccc(Cl)cc1)C2 (centres undefined)	3	·	·	·	·
Nc1[nH]c(C(=O)c2ccccc2)c(-c2ccc([N+](=O)[O-])cc2)c1C(=O)NCCc1c[nH]c2ccccc12	12	11	43*	3	24
O=C(Nc1ccc(Cl)cc1)c1ccc2c(c1)S(=O)(=O)c1ccccc1C2=O	3	2	7	7	·
CC(=O)N1CCN(S(=O)(=O)c2cccc(C(=O)OCC(=O)NCc3ccccc3Cl)c2)CC1	1	4	4	7	·
CN(CC(=O)Nc1ccc(F)cc1)C(=O)c1cc(-c2ccco2)nc2ccccc12	30	1	41*	6	26
COC(=O)C1=C(C)NC(=O)/C1=C\c1cc(C)n(-c2cc(C)cc(C)c2)c1C	16	8	32*	-2	·
CCOC(=O)c1cc2c(=O)n3cccc(C)c3nc2n(Cc2ccco2)c1=NC(=O)c1ccccc1	30	4	32*	1	11
COc1ccc(/C=N/NC(=O)c2ccn[nH]2)cc1COc1ccc(F)cc1	6	-9	10	-9	·
O=C(Cc1ccccc1)N[C@@H](Cc1ccccc1)C(=O)O	5	-13	-1	0	·
Cc1cc(C)cc(C(=O)OCCCN(C)C2CN(Cc3cn(Cc4ccc([N+](=O)[O-])cc4)nn3)S(=O)(=O)C2)c1 (centres undefined)	7	·	·	·	·
COCCN(CCOC)C(=O)[C@@H](Cc1ccccc1)NC(=O)[C@H]1O[C@@H](n2ccc(N)nc2=O)[C@H](O)[C@@H]1O	2	3	·	-3	·
Clc1ccc(C(Cn2ccnc2)OCc2c(Cl)cccc2Cl)c(Cl)c1 (centres undefined)	3	1	33*	-4	21
CCn1c(SCC(=O)Nc2oc(-c3ccccc3)c(-c3ccccc3)c2C#N)nnc1-c1ccco1	25	5	29*	-7	44
COc1ccc(Cc2c(-c3ccco3)nc3ccc(Br)cn23)c(C)c1	18	7	59*	2	3
COc1ccc(/C=N/Nc2nnc(-c3ncc[nH]3)c3ccccc23)cc1	·	·	-2	·	·
CS(=O)(=O)c1ccccc1C(=O)Nc1ccc(-c2nc3ccccc3[nH]2)cc1	3	-2	-4	13	·
CC(C)C[C@H]1CN([C@@H](Cc2ccc(O)cc2)CN2CCC[C@@H]2CN2C(=S)NC[C@@H]2Cc2ccccc2)C(=S)N1CC1CCCCC1	9	23	22	12	·
O=C1NC(=O)c2c(Br)c(Br)c(Br)c(Br)c21	3	3	30*	-3	7
O=c1[nH]c2ccc(Cl)cc2c(-c2ccccc2)c1SC(=S)N1CCOCC1	3	4	40*	-3	-8
CC1(C)Cc2nc3oc4c(=O)n(CC(=O)Nc5ccccc5)cnc4c3cc2CO1	4	-1	4	-6	·
COC(=O)[C@]12C[C@H](CC(=O)N3CCCC3)C(=O)N(Cc3ccc(Cl)cc3Cl)C1=C[C@H](C(C)C)O[C@@H]2C1CC1	0	·	·	·	·
COc1ccc(C2=NN(c3nc(-c4ccccc4)c(CC(=O)O)s3)C(c3ccco3)C2)cc1 (centres undefined)	46*	1	61*	2	72*
COc1ccc(C2C(C#N)=C3NC(=O)c4c(sc5c4CCCCC5)N3C3=C2C(=O)CC(C)(C)C3)cc1 (centres undefined)	15	8	61*	-8	25
SMILES	rCAG binder	ASAP1 GAP inh	NadD inh	ARFGAP1 inhibitor	NadD inh conf
Cc1c(NC(=O)C2CCCN(S(=O)(=O)c3ccc(Cl)s3)C2)c(=O)n(-c2ccccc2)n1C (centres undefined)	5	·	·	·	·
CN(C)S(=O)(=O)c1cccc(-c2nn(-c3ccccc3)cc2/C=C(\C#N)c2nc3ccccc3[nH]2)c1	10	-1	37*	6	30
Cc1ccc2nc(/C(C#N)=C\c3ccc(Oc4ccc([N+](=O)[O-])cn4)cc3)[nH]c2c1	18	11	36*	1	12
CC1=CN2C(=N)/C(=C/c3ccco3)C(=O)N=C2S1	6	1	-1	-5	·
CCCC1=NN2C(=N)/C(=C\c3cc(C)n(-c4cc(C)cc(C)c4)c3C)C(=O)N=C2S1	9	-9	37*	8	·
Cc1ccc(/C=c2\sc3nc(-c4ccccc4Br)nn3c2=O)o1	27	2	26*	-6	10
Cc1cc(=O)oc2cc(OCc3ccccc3)ccc12	0	-1	-3	5	·
Cc1ccc(Cn2c(C3CCCN3c3nc(-c4ccc(F)cc4)cs3)nc3cc(Cl)c(Cl)cc32)cc1 (centres undefined)	10	18	49*	0	26
CC(C)CNC(=O)OCc1cn(Cc2ccc(F)c(F)c2)nn1	-1	·	·	·	·
COc1ccc(Cn2cc(CN3[C@@H](CC(C)C)COc4ccc(Cl)cc4S3(=O)=O)nn2)cc1	0	·	·	·	·
NC(=O)C1CCN(c2nc3ccccc3nc2NS(=O)(=O)c2ccc(Br)cc2)CC1	29	-7	6	-3	·
Cc1ccc(-c2csc3ncn(Cc4ccc(C(=O)O)cc4)c(=O)c23)cc1C	31	4	14	2	·
CCOC(=O)c1cc2c(=O)n3ccccc3nc2n(Cc2ccco2)c1=NC(=O)c1ccc(OC)cc1	30	-1	32*	-2	7
COc1ccc(-c2cc(C(=O)O)c(C)o2)cc1OC	2	2	-4	4	·
CCn1nc(NC(=O)c2ccncc2)c2cc3cc(C)ccc3nc21	3	16	4	7	·
COc1cc2c(cc1NC(=O)CSc1nnc(-c3cccc(Cl)c3)n1Cc1ccco1)oc1ccccc12	11	·	·	·	·
COc1ccccc1/C=N/NC(=O)c1ccc(CN2C(=O)c3cccc4cccc2c34)cc1	22	0	35*	9	12
